According to ChEMBL document CHEMBL1124883, “Monophosphoric acid diesters of 7 beta-hydroxycholesterol and of pyrimidine nucleosides as potential antitumor agents: synthesis and preliminary evaluation of antitumor activity” (1990):

Key:
[1] = species on record: Mus musculus; test: Complete recovery expressed as percent of animals surviving for more than 80 days was determined; assay type: functional
Summary of the method: (§1)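 Krebs II ascitic carcinoma, 1 × 10^6 cells in 0.25 mL 0.9% NaCl from donor mice with 8-10-day tumors, implanted ip into female Swiss/OF1 mice (20-25 g, six per group). Drugs were given in saline, water or aqueous suspension, 0.2 mL ip daily, starting 24 or 96 h post-implant. Saline controls.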

[2] = The percentage of increase in life span was determined; assay type: functional, Mus musculus; summary of the method: as §1
[3] = Evaluated for median survival time against Kreb II murine sarcoma cells in female Swiss/OF1 mice after ip administration of 80 umol/kg per day; assay type: functional, Mus musculus; summary of the method: as §1
[4] = Evaluated for median survival time against Kreb II murine sarcoma cells in female Swiss/OF1 mice after ip administration of 84 uM/kg per day; assay type: functional, Mus musculus; summary of the method: as §1
[5] = Evaluated for median survival time against Kreb II murine sarcoma cells in female Swiss/OF1 mice after ip administration of 80 uM/kg per day; assay type: functional, Mus musculus; summary of the method: as §1

Row | SMILES | CR [1] | ILS [2] | Median survival time [3] | Median survival time [4] | Median survival time [5]
1 | CC(C)CCCC(C)[C@H]1CCC2C3C(CC[C@@]21C)[C@@]1(C)CC[C@H](O)CC1=C[C@@H]3O (stereo in doubt; form 2) [listing 1 of 2 here] | 30% | – | – | – | –
2 | CC(C)CCCC(C)[C@H]1CC[C@H]2[C@@H]3[C@@H](O)C=C4C[C@@H](O)CC[C@]4(C)[C@H]3CC[C@]12C.O=c1ccn([C@@H]2O[C@H](CO)[C@@H](O)[C@H]2O)c(=O)[nH]1 (some centres undefined) | – | 40% | 21 days | – | –
3 | CC(C)CCCC(C)[C@H]1CCC2C3C(CC[C@@]21C)[C@@]1(C)CC[C@H](O)CC1=C[C@@H]3O (stereo in doubt; form 1) | – | 40% | 21 days | – | –
4 | CC(C)CCCC(C)[C@H]1CCC2C3C(CC[C@@]21C)[C@@]1(C)CC[C@H](O)CC1=C[C@@H]3O (stereo in doubt; form 2) [listing 2 of 2 here] | – | 180% | – | 42 days | –
5 | O=c1[nH]c(=O)n([C@@H]2O[C@H](CO)[C@@H](O)[C@H]2O)cc1F [5-FLUOROURIDINE] | – | 93% | – | – | 29 days
